According to ChEMBL document CHEMBL1933044:
Calls of active or inactive are those of the source. The rule behind the calls is not given here.

Assays:
[1] = test system: Vesicular stomatitis virus; assay: Antiviral activity against VSV in human HEL cells assessed as viability by MTS based microscopy; format: functional, organism-based
Outline: (§1)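 Cell culture virus assays. Inhibition of virus replication and compound cytotoxicity were scored by microscopic examination and confirmed by a colorimetric MTS cell viability assay. Selectivity index is the ratio of cytotoxic to antiviral concentration.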

Reovirus sp. = assay: Antiviral activity against Reovirus 1 assessed as inhibition of viral replication; format: functional, organism-based; outline: as §1
[2] = test system: Vesicular stomatitis virus; assay: Antiviral activity against VSV in HeLa cells assessed as inhibition of viral replication; format: functional, organism-based; outline: as §1
Human respirovirus 3 = assay: Antiviral activity against Parainfluenza-3 virus assessed as inhibition of viral replication; format: functional, organism-based; outline: as §1
[3] = test system: Respiratory syncytial virus; assay: Antiviral activity against RSV assessed as inhibition of viral replication; format: functional, organism-based; outline: as §1
Feline coronavirus = assay: Antiviral activity against Feline coronavirus assessed as inhibition of viral replication; format: functional, organism-based; outline: as §1
[4] = Antagonist activity at NMDAR in rat cerebellar granule neurons assessed as inhibition of glutamate-induced calcium flux after 5 mins using FURA-2AM in presence of glycine; format: functional
Outline: (§2)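 Primary cerebellar granule neuron cultures grown on poly-L-lysine-coated glass coverslips and used after 7-14 days in vitro. Intracellular calcium recorded in real time over 1200 s. Cells were stimulated with NMDA or glutamate (100 μM, with 10 μM glycine), then given increasing cumulative compound concentrations. Percent inhibition at each concentration was fitted by non-linear regression (variable slope). At least three experiments on three culture batches.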

Coxsackievirus B4 = assay: Antiviral activity against Coxsackievirus B4 assessed as inhibition of viral replication; format: functional, organism-based; outline: as §1
Human alphaherpesvirus 2 = assay: Antiviral activity against HSV2 assessed as inhibition of viral replication; format: functional, organism-based; outline: as §1
Human alphaherpesvirus 1 = assay: Antiviral activity against HSV1 assessed as inhibition of viral replication; format: functional, organism-based; outline: as §1
Vaccinia virus = assay: Antiviral activity against Vaccinia virus assessed as inhibition of viral replication; format: functional, organism-based; conditions: Orthopoxvirus vaccinia; outline: as §1
Sindbis virus = assay: Antiviral activity against Sindbis virus assessed as inhibition of viral replication; format: functional, organism-based; outline: as §1
Punta Toro virus = assay: Antiviral activity against Punta Toro virus assessed as inhibition of viral replication; format: functional, organism-based; outline: as §1
[5] = Antagonist activity at NMDAR in rat cerebellar granule neurons assessed as inhibition of NMDA-induced calcium flux after 5 mins using FURA-2AM in presence of glycine; format: functional; outline: as §2
Trypanosoma brucei [6] = assay: Antitrypanosomal activity against bloodstream form of Trypanosoma brucei 427 after 48 hrs by hemocytometer analysis; format: functional, organism-based; conditions: Trypanosoma brucei, 427, 48 h
[7] = Selectivity index, ratio of cytotoxicity for HeLa cells to ratio of EC50 for Vesicular stomatitis virus; format: toxicity, cell-based; conditions: human, read-out: Selectivity Index; outline: as §1
Influenza B virus = assay: Antiinfluenza activity against Influenza B virus (B/Hong Kong/05/1972) assessed as inhibition of viral replication; format: functional; outline: as §1
H3N2 subtype = assay: Antiinfluenza activity against Influenza A virus (A/Hong Kong/7/1987(H3N2)) assessed as inhibition of viral replication; format: functional, organism-based; outline: as §1
Influenza A virus = assay: Antiinfluenza activity against Influenza A virus (A/Puerto Rico/8/1934(H1N1)) assessed as inhibition of viral replication; format: functional, organism-based; outline: as §1
[8] = target: Matrix protein 2 (Influenza A virus) (UniProt P06821); assay: Inhibition of Influenza A virus (A/Puerto Rico/8/1934(H1N1)) M2 channel expressed in Xenopus oocytes at 100 uM by two-electrode voltage clamp assay; format: cell-based; conditions: Oocyte
Matrix protein 2 (Influenza A virus), sequence (P06821 whole entry): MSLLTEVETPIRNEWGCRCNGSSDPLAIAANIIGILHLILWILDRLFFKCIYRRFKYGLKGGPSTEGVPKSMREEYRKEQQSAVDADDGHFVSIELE

Trypanosoma brucei [9] = assay: Ratio of compound IC90 to rimantadine IC90 for bloodstream form of Trypanosoma brucei 427; format: functional

Structure (SMILES): CC12CC3CC(N4CCCCC4)(CC(C1)c1ccccc13)C2
- Activity [1]: inactive
- Activity (Reovirus sp.): inactive
- EC50 [2]: 54 µM
- Activity (Human respirovirus 3): inactive
- Activity [3]: inactive
- Activity (Feline coronavirus): inactive
- IC50 [4]: > 500 µM
- Activity (Coxsackievirus B4): inactive
- Activity (Human alphaherpesvirus 2): inactive
- Activity (Human alphaherpesvirus 1): inactive
- Activity (Vaccinia virus): inactive
- Activity (Sindbis virus): inactive
- Activity (Punta Toro virus): inactive
- IC50 [5]: 101 µM

Structure (SMILES): C#CCN(CC#C)C12CC3CC(C)(CC(C1)c1ccccc13)C2
- IC50 (Trypanosoma brucei [6]): 13.4 µM
- IC90 (Trypanosoma brucei [6]): 21.6 µM
- Activity [1]: inactive
- Activity (Reovirus sp.): inactive
- selectivity ratio [7]: 25
- EC50 [2]: 4 µM
- Activity (Human respirovirus 3): inactive
- Activity [3]: inactive
- Activity (Feline coronavirus): inactive
- IC50 [4]: > 500 µM
- Activity (Coxsackievirus B4): inactive
- Activity (Human alphaherpesvirus 2): inactive
- Activity (Human alphaherpesvirus 1): inactive
- Activity (Vaccinia virus): inactive
- Activity (Sindbis virus): inactive
- Activity (Punta Toro virus): inactive
- IC50 [5]: > 200 µM

Structure (SMILES): CC12CC3CC(NCc4ccccc4)(CC(C1)c1ccccc13)C2
- IC50 (Trypanosoma brucei [6]): 3 µM
- IC90 (Trypanosoma brucei [6]): 6.55 µM
- Activity (Influenza B virus): inactive
- Activity (Reovirus sp.): inactive
- Activity (H3N2 subtype): inactive
- EC50 (Influenza A virus): 10 µM
- Activity (Human respirovirus 3): inactive
- Activity [3]: inactive
- Activity (Feline coronavirus): inactive
- IC50 [4]: > 500 µM
- Activity (Coxsackievirus B4): inactive
- Activity (Human alphaherpesvirus 2): inactive
- Activity (Human alphaherpesvirus 1): inactive
- Activity (Vaccinia virus): inactive
- Activity (Sindbis virus): inactive
- Activity (Punta Toro virus): inactive
- inhibition [8]: inactive
- IC50 [5]: > 200 µM

Structure (SMILES): CN(C)C12CC3CC(C)(CC(C1)c1ccccc13)C2
- IC50 (Trypanosoma brucei [6]): 1.99 µM
- IC90 (Trypanosoma brucei [6]): 3.14 µM
- Activity (Reovirus sp.): inactive
- Activity (Human respirovirus 3): inactive
- Activity [3]: inactive
- Activity (Feline coronavirus): inactive
- IC50 [4]: 87 µM
- Activity (Coxsackievirus B4): inactive
- Activity (Human alphaherpesvirus 2): inactive
- Activity (Human alphaherpesvirus 1): inactive
- Activity (Vaccinia virus): inactive
- Activity (Sindbis virus): inactive
- Activity (Punta Toro virus): inactive
- inhibition [8]: inactive
- IC50 [5]: 11.8 µM

Structure (SMILES): CN(Cc1ccccc1)C12CC3CC(C)(CC(C1)c1ccccc13)C2
- IC50 (Trypanosoma brucei [6]): 5.25 µM
- IC90 (Trypanosoma brucei [6]): 10.8 µM
- Activity (Reovirus sp.): inactive
- Activity (Human respirovirus 3): inactive
- Activity [3]: inactive
- Activity (Feline coronavirus): inactive
- IC50 [4]: > 500 µM
- Activity (Coxsackievirus B4): inactive
- Activity (Human alphaherpesvirus 2): inactive
- Activity (Human alphaherpesvirus 1): inactive
- Activity (Vaccinia virus): inactive
- Activity (Sindbis virus): inactive
- Activity (Punta Toro virus): inactive
- IC50 [5]: > 200 µM

Structure (SMILES): CC(N)C12CC3CC(CC(C3)C1)C2 (centres undefined) [RIMANTADINE]
- IC90 (Trypanosoma brucei [6]): 14 µM

Structure (SMILES): CC12CC3CC(C)(C1)CC(N)(C3)C2 [MEMANTINE]
- IC90 (Trypanosoma brucei [6]): 21.4 µM

Structure (SMILES): C#CCNC12CC3CC(C)(CC(C1)c1ccccc13)C2
- IC50 (Trypanosoma brucei [6]): 1.99 µM
- IC90 (Trypanosoma brucei [6]): 3.14 µM
- Activity (Reovirus sp.): inactive
- Activity (Human respirovirus 3): inactive
- Activity [3]: inactive
- Activity (Feline coronavirus): inactive
- IC50 [4]: > 500 µM
- Activity (Coxsackievirus B4): inactive
- Activity (Human alphaherpesvirus 2): inactive
- Activity (Human alphaherpesvirus 1): inactive
- Activity (Vaccinia virus): inactive
- Activity (Sindbis virus): inactive
- Activity (Punta Toro virus): inactive
- IC50 [5]: 27.5 µM
- Ratio (Trypanosoma brucei [9]): >4

Structure (SMILES): CNC12CC3CC(C)(CC(C1)c1ccccc13)C2
- IC50 (Trypanosoma brucei [6]): 4.46 µM
- IC90 (Trypanosoma brucei [6]): 6.66 µM
- Activity (Reovirus sp.): inactive
- Activity (Human respirovirus 3): inactive
- Activity [3]: inactive
- Activity (Feline coronavirus): inactive
- IC50 [4]: 455 µM
- Activity (Coxsackievirus B4): inactive
- Activity (Human alphaherpesvirus 2): inactive
- Activity (Human alphaherpesvirus 1): inactive
- Activity (Vaccinia virus): inactive
- Activity (Sindbis virus): inactive
- Activity (Punta Toro virus): inactive
- IC50 [5]: 19.4 µM

Structure (SMILES): CC12CC3CC(N)(CC(C1)c1ccccc13)C2
- IC50 (Trypanosoma brucei [6]): 4.8 µM
- IC90 (Trypanosoma brucei [6]): 9.6 µM
- Activity (Reovirus sp.): inactive
- Activity (Human respirovirus 3): inactive
- Activity [3]: inactive
- Activity (Feline coronavirus): inactive
- IC50 [4]: 22 µM
- Activity (Coxsackievirus B4): inactive
- Activity (Human alphaherpesvirus 2): inactive
- Activity (Human alphaherpesvirus 1): inactive
- Activity (Vaccinia virus): inactive
- Activity (Sindbis virus): inactive
- Activity (Punta Toro virus): inactive
- inhibition [8]: inactive
- IC50 [5]: 13.6 µM
